An excerpt weighted towards active compounds, which were near 1.1% of everything screened.
G6PDH CS = inhibits Leuconostoc G6PDH, flagging false hits in G6PDH-based assays. inhibition, % at 5 µM. 0.12% of 200,000 active. Purified L. mesenteroides G6PDH, diaphorase/resazurin coupled fluorescence, 45 min. AID 1020; in the data active = inhibition above about 50%
PMI act = increases human mannose-6-phosphate isomerase activity | purified human PMI, coupled resazurin fluorescence, 20 min; hits give high values; 1 = vehicle control, 0 substrate-free wells | 0.005% of 190,000 active | activation factor at 20 µM;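 active = activation factor of 2 or more at 20 µM, relative to plate controls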
Target sequence (P34949 whole entry, looked up): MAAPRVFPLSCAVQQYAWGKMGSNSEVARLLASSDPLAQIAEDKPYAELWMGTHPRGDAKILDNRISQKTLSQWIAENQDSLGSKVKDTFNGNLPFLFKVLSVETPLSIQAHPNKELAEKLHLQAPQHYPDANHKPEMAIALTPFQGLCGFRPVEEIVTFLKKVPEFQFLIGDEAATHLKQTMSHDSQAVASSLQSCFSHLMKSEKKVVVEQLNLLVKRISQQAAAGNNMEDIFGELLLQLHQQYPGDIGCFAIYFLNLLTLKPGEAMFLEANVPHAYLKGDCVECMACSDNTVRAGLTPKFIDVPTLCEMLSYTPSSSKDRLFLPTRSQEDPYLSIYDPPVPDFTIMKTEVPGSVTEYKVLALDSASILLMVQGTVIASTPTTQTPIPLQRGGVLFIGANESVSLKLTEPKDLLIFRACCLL
Diaph inh CS = diaphorase inhibition or chemical oxidation counter-screen. diaphorase resazurin-to-resorufin fluorescence, NADH, 16 min; bacterial (C. kluyveri) enzyme, not human. inhibition, % at 20 µM. 0.69% of 190,000 active. AID 1217;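 active = primary screen inhibition at 20 µM above a set limit, cut at about 50% in these data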;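 note: plate controls were DMSO with full reaction for no effect and wells lacking NADH for full effect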
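System: Bacterial diaphorase enzyme (C. kluyveri) | Incubation: 16-min room-temperature incubation before reading | Benchmarks: No-NADH positive control and DMSO neutral control | Measured by: Resorufin fluorescence 544/590 nm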
PMI act satM6P = activators of human phosphomannose isomerase at near-saturating mannose 6-phosphate; P34949; coupled PMI enzyme assay, resazurin fluorescence, 20 min; hits give high values; 1 = untreated enzyme, 0 = substrate-free blank; activation factor at 20 µM; 0.34% of 190,000 active; AID 1216;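 active = activation factor of 2 or more at 20 µM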
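Test system – human PMI in coupled enzyme assay · Timing – 20 min incubation at room temperature · Detection – Diaphorase-driven resazurin-to-resorufin fluorescence, excitation 544, emission 590 nm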
Diaph act CS = activates diaphorase or chemically reduces, flagging diaphorase assay artifacts; activation factor at 20 µM; Diaphorase/resazurin coupled assay, resorufin fluorescence, 16 min; hits give high values; 1 = vehicle wells, 0 = NADH-free wells; 0.005% of 190,000 active;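 active = diaphorase activity raised at least twofold by the compound at 20 µM; inactive = activation factor below 2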
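Material: bacterial diaphorase enzyme (C. kluyveri); amount: enzyme 0.07 U/mL final; reagent: NADH substrate 0.114 mM plus resazurin dye 0.1 mM, final; doses: single compound dose of 20 µM, 1% DMSO final; timing: 16 min enzyme reaction, ambient temperature; measured by: fluorescence of resorufin, 544 nm excitation, 590 nm emission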
* marks the source's active call; other numbers are inactive results.

SMILES	G6PDH CS	PMI act	Diaph inh CS	PMI act satM6P	Diaph act CS
O=C(/C=C/c1ccccc1)NNc1ccc(Cl)cc1	4	1.8	-4	2.7*	1
Fc1ccc(-c2n[nH]c(=S)c3ccccc23)cc1	4	1.8	10	2.4*	0.9
COc1ccc(C(=O)N/N=C/c2cccc3cccnc23)cc1	11	1.2	2	1.2	1
Cn1c(=O)cc(SCC(=O)NCCC2=CCCCC2)c2cc(Cl)ccc21	12	1	4	1	1
NC(=O)/C(=N\O)c1ccccc1	2	1	10	1	0.9
CCn1nnnc1NCc1c(OC)ccc2ccccc12	4	0.9	8	0.8	0.9
COc1ccc(C(=O)C2CCCN(C(=O)COc3ccc(C(C)=O)cc3)C2)cc1F (stereo unspecified)	14	0.4	70*	0.6	0.3
CCCC(=O)NCCc1cc(OC)c(OC)cc1Br	8	1	10	1	0.9
CC(=O)c1c(NC(=O)c2ccccc2)[nH]c(-c2ccccc2)nc1=S	-2	1.1	67*	1.1	0.3
CCC1(c2ccccc2)NC(=S)N(c2ccc(C)cc2)N1 (stereo unspecified)	3	1.3	13	1.3	0.9
CN1CC2(Cc3c1ccc1ccccc31)C(=O)OC(C)(C)OC2=O	7	0.5	51*	0.4	0.5
CCN(CC)CCN1C(=O)C(O)=C(C(=O)c2ccco2)C1c1ccccn1 (stereo unspecified)	10	1.4	60*	1.6	0.4
COc1ccc(-c2cc(CNS(=O)(=O)c3ccc(F)cc3)on2)cc1	2	0.9	19	0.9	0.8
C/C=C(/C)C(=O)O[C@H]1[C@@H](O)c2c(ccc3ccc(=O)oc23)OC1(C)C	12	1.1	9	1.1	0.9
O=C1C(C2=C(O)c3ccccc3C2=O)=Nc2ccccc21	56*	1.1	10	0.8	0.9
Cc1sc(NC(=S)Nc2ccc(F)cc2)c(C(N)=O)c1C	12	0.5	58*	0.6	0.4
CCOc1ccc(C2CC(c3c(O)c4ccccc4oc3=O)=NN2c2ccccc2)cc1OC (stereo unspecified)	4	1.6	21	2.6*	0.8
COc1ccc(C(=O)CSc2nc(C)cc(=O)[nH]2)cc1	-16	1.1	7	1.2	0.9
COc1ccc2nc(/C=N/NC(=O)[C@H](C)NC(=O)OC(C)(C)C)ccc2c1	10	1.1	10	0.9	0.9
CCOc1ccc(CNC(=O)CCS(=O)(=O)Cc2cccc(Cl)c2)cc1OC	-6	1.1	5	1.1	0.9
CCCCNC(=O)CSc1nc2ccc(C)cc2[nH]1	3	1	7	1	0.9
CC(=O)Oc1cc2oc(=O)cc(C)c2cc1OC(C)=O	45	1	52*	0.4	0.5
Cc1ccc(NC(=O)CN2CCN(S(=O)(=O)c3cccs3)CC2)cc1S(=O)(=O)N(C)C	1	0.9	7	0.9	0.9
CCOC(=O)C1=C(Cc2ccc(Cl)cc2)C(=O)c2ccccc2C1=O	55*	1.2	37	1.6	0.6
CC(C)(C)c1nc(S(=O)(=O)c2ccc(Cl)cc2)c(N2CCOCC2)o1	7	1.6	2	2.1*	1
SMILES	G6PDH CS	PMI act	Diaph inh CS	PMI act satM6P	Diaph act CS
COc1ccc(CCN(C)Cc2nc(Cc3ccc(OC)c(OC)c3)no2)cc1OC	14	1	-7	1.1	1.1
COC(=O)c1c(NC(=O)CN2C(=O)NC3(CCc4ccccc4C3)C2=O)sc2c1CCCCC2 (stereo unspecified)	-3	1	13	1.1	0.9
COc1ccc2c(c1)CCc1sc(NC(=O)c3ccco3)nc1-2	16	0.7	55*	0.4	0.5
COc1cccc(N2C(=O)C(Cc3c[nH]c4ccccc34)NC2=S)c1 (stereo unspecified)	8	1.2	-10	1.1	1.1
NNC(=O)CNc1ccccc1Cl	3	1	54*	1	0.5
CCCc1nc2c(=O)n(C)c(=O)nc-2n(C)n1	56*	0.6	46	0.4	0.5
Cc1ccc(C(NC(=O)N2CCCC2)C(Cl)Cl)cc1F (stereo unspecified)	15	1.7	0	2*	1
c1coc(-c2nc(-c3ccco3)c(-c3ccco3)nc2-c2ccco2)c1	21	0.9	94*	0.8	0.1
Oc1ccc(-c2nc(-c3ccc(O)c(O)c3)cs2)cc1	25	0.5	63*	0.7	0.4
O=C(O)CCCn1c(=S)[nH]c2c(sc3ccc([N+](=O)[O-])cc32)c1=O	-4	1	84*	1.1	0.2
CC(=O)Nc1ccc(N(C(=O)Cn2nnc3ccccc32)C(C(=O)NC2CCCC2)c2ccc(O)c(O)c2)cc1 (stereo unspecified)	37	0.4	56*	0.7	0.4
COc1cc2c(cc1OC)CN(Cc1cc(=O)oc3cc(C)c(C)cc13)CC2	3	1.5	22	2.2*	0.8
COCCn1c(-c2ccccc2)nc2c(c(=O)c3ccccc3n2C)c1=O	8	1	5	0.9	0.9
Cn1c(=O)c2c(-c3ccccc3F)c3c(nc2n(C)c1=O)-c1ccccc1C3O (stereo unspecified)	3	1.8	0	2.1*	1
O=c1c(-c2nn[nH]n2)coc2ccc(Cl)cc12	6	1	8	1.1	0.9
C/C(=N\Nc1ccc(F)cc1F)c1cccs1	0	1.5	17	1.6	0.8
COc1cc(/C=N/Nc2ccc(Cl)c(C(=O)O)c2)ccc1OC(=O)c1ccco1	8	1.6	-10	1.5	1.1
O=C(c1ccccc1)c1c[nH]c(C(=O)C(Cl)(Cl)Cl)c1	6	1.1	9	1	0.9
COc1ccc2cc(C(N)=O)/c(=N/NC(=O)c3ccco3)oc2c1	-17	0.9	76*	1	0.2
CC(=O)NNc1nc(-c2ccccc2)cs1	6	1.7	11	2.4*	0.9
CC(C)Sc1n[nH]c2nc3c(c(=O)n12)C1(CCCC1)Cc1ccccc1-3	-3	1.1	10	1.3	0.9
CC(C)c1nc2sc3c(NCc4ccccc4)ncnc3c2c2c1COC(C)(C)C2	-3	1	58*	1	0.4
COC(=O)c1ccc(COc2ccccc2/C=N/Nc2cccc(C(=O)O)c2)cc1	9	1.3	30	0.9	0.7
COc1ccc2nc(Cl)c(C#N)cc2c1	1	1	2	1	1
